Several values for one entry are separate records, joined by “and”; a condition that tells them apart may be missing. Identical values can stand only once.
Tested on: U2OS
Assay: Multiplex assay against U2OS
Assay type: toxicity, cell-based
Details: human, 12 h, 1 µM, compound concentration 1 uM
Outline: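 Imaging took place on a CQ1 microscope at 37°C and 5% CO2 once compound had been added to live cells stained at seeding with Hoechst33342, BioTracker Green Microtubule Cytoskeleton Dye, MitoTracker Red and Annexin V Alexa Fluor 680. CellPathfinder machine-learning gating classed cells as Hoechst high-intensity objects or normal cells, classed normal cells as having healthy, pyknosed or fragmented nuclei, and classed pyknosed cells as mitotic or apoptotic. Tubulin, mitochondrial-mass and membrane-permeability phenotypes are per cents of the healthy-nucleus cells.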

Structure (SMILES)	Population Apoptotic (%)	Population Fragmented Nuclei (%)	Population Healthy Nuclei (%)	Population Hoechst High Intensity Objects (%)	Population Membrane Permeable-Phenotype (%)	Population Mitochondria Different-Phenotype (%)	Population Mitotic Cells (%)	Population Normal (%)	Population Tubulin-Different-Phenotype (%)	Total Cell Count
Cc1cc(NC(=O)c2cccc(NC(=O)/C=C/CN(C)C)c2)ccc1Nc1nccc(-c2cccnc2)n1	27.59% and 30.56%	1.96% and 1.23%	90.93% and 76.69%	0%	0.54% and 4%	0% and 11.2%	72.41% and 69.44%	100%	1.35% and 1.6%	408 and 163
CN(C)C(=O)Cn1cc(-c2ccc(-c3nnc4ccccn34)cc2)cn1	90%	25% and 22%	66% and 68%	1% and 0%	6% and 3%	1% and 6%	9%	98% and 99%	3% and 4%	251 and 123
CN(C)C/C=C/C(=O)Nc1ccc(C(=O)N2CCCC(Nc3ncc(Cl)c(-c4c[nH]c5ccccc45)n3)C2)cc1 (stereo unspecified)	77% and 83%	31% and 18%	60% and 77%	2% and 0%	5% and 6%	3% and 5%	22% and 16%	97% and 99%	4% and 8%	228 and 139
COc1ccc2[nH]c(I)c(CCNC(C)=O)c2c1 [IODOMELATONIN]	68% and 37%	19% and 11%	74% and 83%	2% and 0%	4% and 5%	3% and 1%	31% and 62%	97% and 99%	1% and 2%	282 and 156

Same assay, conditions: human, 12 h, 1 µM, compound concentration 1 uM

Structure (SMILES)	Population Pyknosed Nuclei (%)
CN(C)C(=O)Cn1cc(-c2ccc(-c3nnc4ccccn34)cc2)cn1	8% and 9%
CN(C)C/C=C/C(=O)Nc1ccc(C(=O)N2CCCC(Nc3ncc(Cl)c(-c4c[nH]c5ccccc45)n3)C2)cc1 (stereo unspecified)	8% and 4%
COc1ccc2[nH]c(I)c(CCNC(C)=O)c2c1 [IODOMELATONIN]	5%

Same assay, conditions: human, 12 h, 10 µM, compound concentration 10 uM

Structure (SMILES)	Population Apoptotic (%)	Population Fragmented Nuclei (%)	Population Healthy Nuclei (%)	Population Hoechst High Intensity Objects (%)	Population Membrane Permeable-Phenotype (%)	Population Mitotic Cells (%)	Population Normal (%)	Population Pyknosed Nuclei (%)	Population Tubulin-Different-Phenotype (%)	Total Cell Count
Cc1cc(NC(=O)c2cccc(NC(=O)/C=C/CN(C)C)c2)ccc1Nc1nccc(-c2cccnc2)n1	30.59% and 26%	2.2% and 3.08%	71.07% and 58.46%	0%	61.06% and 84.21%	69.41% and 74%	100%	26.73% and 38.46%	71.68% and 55.26%	318 and 130
CN(C)C(=O)Cn1cc(-c2ccc(-c3nnc4ccccn34)cc2)cn1	95% and 90%	26% and 11%	65% and 81%	1%	4%	4% and 10%	98%	7%	3%	298 and 140
CN(C)C/C=C/C(=O)Nc1ccc(C(=O)N2CCCC(Nc3ncc(Cl)c(-c4c[nH]c5ccccc45)n3)C2)cc1 (stereo unspecified)	80% and 75%	31% and 25%	47% and 54%	5% and 2%	33% and 23%	20% and 25%	94% and 97%	20%	49% and 37%	233 and 121
COc1ccc2[nH]c(I)c(CCNC(C)=O)c2c1 [IODOMELATONIN]	77% and 80%	25% and 41%	64% and 54%	3% and 0%	2% and 10%	22% and 20%	96% and 99%	9% and 3%	1% and 2%	231 and 134

Same assay, conditions: human, 12 h, 10 µM, compound concentration 10 uM

Structure (SMILES)	Population Mitochondria Different-Phenotype (%)
CN(C)C(=O)Cn1cc(-c2ccc(-c3nnc4ccccn34)cc2)cn1	1% and 0%
CN(C)C/C=C/C(=O)Nc1ccc(C(=O)N2CCCC(Nc3ncc(Cl)c(-c4c[nH]c5ccccc45)n3)C2)cc1 (stereo unspecified)	40% and 42%
COc1ccc2[nH]c(I)c(CCNC(C)=O)c2c1 [IODOMELATONIN]	1% and 6%

Same assay, conditions: human, 24 h, 1 µM, compound concentration 1 uM

Structure (SMILES)	Population Apoptotic (%)	Population Fragmented Nuclei (%)	Population Healthy Nuclei (%)	Population Hoechst High Intensity Objects (%)	Population Membrane Permeable-Phenotype (%)	Population Mitotic Cells (%)	Population Normal (%)	Population Pyknosed Nuclei (%)	Population Tubulin-Different-Phenotype (%)	Total Cell Count
Cc1cc(NC(=O)c2cccc(NC(=O)/C=C/CN(C)C)c2)ccc1Nc1nccc(-c2cccnc2)n1	35.71% and 38.71%	1.26% and 5.24%	91.2% and 80%	0%	0.79% and 4.17%	64.29% and 61.29%	100%	7.54% and 14.76%	0.79% and 1.19%	557 and 210
CN(C)C(=O)Cn1cc(-c2ccc(-c3nnc4ccccn34)cc2)cn1	94% and 100%	22% and 17%	71% and 74%	0%	4% and 7%	5% and 0%	99% and 100%	5% and 8%	1% and 4%	315 and 131
CN(C)C/C=C/C(=O)Nc1ccc(C(=O)N2CCCC(Nc3ncc(Cl)c(-c4c[nH]c5ccccc45)n3)C2)cc1 (stereo unspecified)	93% and 100%	34% and 21%	53% and 67%	2% and 0%	7% and 8%	6% and 0%	97% and 99%	11%	6% and 5%	271 and 164
COc1ccc2[nH]c(I)c(CCNC(C)=O)c2c1 [IODOMELATONIN]	86% and 80%	16% and 15%	75% and 78%	1%	3% and 8%	13% and 20%	98%	8% and 5%	2%	354 and 179

Same assay, conditions: human, 24 h, 1 µM, compound concentration 1 uM

Structure (SMILES)	Population Mitochondria Different-Phenotype (%)
CN(C)C(=O)Cn1cc(-c2ccc(-c3nnc4ccccn34)cc2)cn1	2% and 7%
CN(C)C/C=C/C(=O)Nc1ccc(C(=O)N2CCCC(Nc3ncc(Cl)c(-c4c[nH]c5ccccc45)n3)C2)cc1 (stereo unspecified)	2%
COc1ccc2[nH]c(I)c(CCNC(C)=O)c2c1 [IODOMELATONIN]	1% and 0%

Same assay, conditions: human, 24 h, 10 µM, compound concentration 10 uM

Structure (SMILES)	Population Apoptotic (%)	Population Fragmented Nuclei (%)	Population Hoechst High Intensity Objects (%)	Population Membrane Permeable-Phenotype (%)	Population Mitochondria Different-Phenotype (%)	Population Mitotic Cells (%)	Population Normal (%)	Population Pyknosed Nuclei (%)	Population Tubulin-Different-Phenotype (%)	Total Cell Count
Cc1cc(NC(=O)c2cccc(NC(=O)/C=C/CN(C)C)c2)ccc1Nc1nccc(-c2cccnc2)n1	56.85% and 76.53%	2.51% and 3.51%	0.31% and 0%	25.44% and 41.67%	21.93% and 41.67%	43.15% and 23.47%	99.69% and 100%	61.76% and 85.96%	54.39% and 58.33%	320 and 114
CN(C)C(=O)Cn1cc(-c2ccc(-c3nnc4ccccn34)cc2)cn1	86% and 87%	22% and 10%	2% and 1%	4% and 7%	1%	13% and 12%	97% and 98%	11% and 4%	2% and 3%	333 and 180
CN(C)C/C=C/C(=O)Nc1ccc(C(=O)N2CCCC(Nc3ncc(Cl)c(-c4c[nH]c5ccccc45)n3)C2)cc1 (stereo unspecified)	87% and 97%	39% and 31%	9% and 5%	22% and 21%	33% and 28%	12% and 2%	90% and 94%	25% and 32%	29% and 17%	239 and 135
COc1ccc2[nH]c(I)c(CCNC(C)=O)c2c1 [IODOMELATONIN]	95% and 88%	25% and 34%	1%	4% and 7%	1% and 5%	4% and 11%	98%	8% and 5%	1% and 2%	273 and 153

Same assay, conditions: human, 24 h, 10 µM, compound concentration 10 uM

Structure (SMILES)	Population Healthy Nuclei (%)
CN(C)C(=O)Cn1cc(-c2ccc(-c3nnc4ccccn34)cc2)cn1	66% and 85%
CN(C)C/C=C/C(=O)Nc1ccc(C(=O)N2CCCC(Nc3ncc(Cl)c(-c4c[nH]c5ccccc45)n3)C2)cc1 (stereo unspecified)	35%
COc1ccc2[nH]c(I)c(CCNC(C)=O)c2c1 [IODOMELATONIN]	66% and 59%

Same assay, conditions: human, 48 h, 1 µM, compound concentration 1 uM

Structure (SMILES)	Population Apoptotic (%)	Population Fragmented Nuclei (%)	Population Healthy Nuclei (%)	Population Hoechst High Intensity Objects (%)	Population Membrane Permeable-Phenotype (%)	Population Mitochondria Different-Phenotype (%)	Population Mitotic Cells (%)	Population Normal (%)	Population Pyknosed Nuclei (%)	Population Tubulin-Different-Phenotype (%)
Cc1cc(NC(=O)c2cccc(NC(=O)/C=C/CN(C)C)c2)ccc1Nc1nccc(-c2cccnc2)n1	41.94% and 59.02%	4.41% and 6.54%	86.07% and 73.53%	0% and 0.33%	0.6% and 3.11%	0% and 7.56%	58.06% and 40.98%	100% and 99.67%	9.53% and 19.93%	1.67% and 0.89%
CN(C)C(=O)Cn1cc(-c2ccc(-c3nnc4ccccn34)cc2)cn1	87% and 93%	16% and 11%	75% and 67%	2%	4% and 7%	2% and 3%	12% and 6%	97%	7% and 20%	1% and 3%
CN(C)C/C=C/C(=O)Nc1ccc(C(=O)N2CCCC(Nc3ncc(Cl)c(-c4c[nH]c5ccccc45)n3)C2)cc1 (stereo unspecified)	94% and 96%	29% and 10%	60% and 77%	3%	10% and 3%	3%	5% and 3%	96%	10% and 12%	5% and 3%
COc1ccc2[nH]c(I)c(CCNC(C)=O)c2c1 [IODOMELATONIN]	92% and 86%	12% and 13%	79% and 81%	1%	5% and 4%	2%	7% and 13%	98%	7% and 5%	3%

Same assay, conditions: human, 48 h, 1 µM, compound concentration 1 uM

Structure (SMILES)	Total Cell Count
CN(C)C(=O)Cn1cc(-c2ccc(-c3nnc4ccccn34)cc2)cn1	426 and 158
CN(C)C/C=C/C(=O)Nc1ccc(C(=O)N2CCCC(Nc3ncc(Cl)c(-c4c[nH]c5ccccc45)n3)C2)cc1 (stereo unspecified)	339 and 221
COc1ccc2[nH]c(I)c(CCNC(C)=O)c2c1 [IODOMELATONIN]	509 and 284

Same assay, conditions: human, 48 h, 10 µM, compound concentration 10 uM

Structure (SMILES)	Population Apoptotic (%)	Population Fragmented Nuclei (%)	Population Healthy Nuclei (%)	Population Hoechst High Intensity Objects (%)	Population Mitotic Cells (%)	Population Normal (%)	Population Pyknosed Nuclei (%)	Total Cell Count	Population Membrane Permeable-Phenotype (%)	Population Mitochondria Different-Phenotype (%)
Cc1cc(NC(=O)c2cccc(NC(=O)/C=C/CN(C)C)c2)ccc1Nc1nccc(-c2cccnc2)n1	92.36% and 96.04%	3.57% and 4%	7.14% and 15.2%	0%	7.64% and 3.96%	100%	89.29% and 80.8%	308 and 125	–	–
CN(C)C(=O)Cn1cc(-c2ccc(-c3nnc4ccccn34)cc2)cn1	95% and 85%	21% and 8%	67% and 81%	3% and 2%	4% and 14%	96% and 97%	11% and 9%	418 and 284	8% and 6%	4% and 2%
CN(C)C/C=C/C(=O)Nc1ccc(C(=O)N2CCCC(Nc3ncc(Cl)c(-c4c[nH]c5ccccc45)n3)C2)cc1 (stereo unspecified)	100%	50%	17% and 18%	15% and 9%	0%	84% and 90%	32% and 31%	251 and 157	47% and 26%	27% and 19%
COc1ccc2[nH]c(I)c(CCNC(C)=O)c2c1 [IODOMELATONIN]	97% and 100%	21% and 29%	68% and 65%	2% and 0%	2% and 0%	97% and 99%	9% and 5%	373 and 209	5% and 7%	0% and 5%

Same assay, conditions: human, 48 h, 10 µM, compound concentration 10 uM

Structure (SMILES)	Population Tubulin-Different-Phenotype (%)
CN(C)C(=O)Cn1cc(-c2ccc(-c3nnc4ccccn34)cc2)cn1	4% and 2%
CN(C)C/C=C/C(=O)Nc1ccc(C(=O)N2CCCC(Nc3ncc(Cl)c(-c4c[nH]c5ccccc45)n3)C2)cc1 (stereo unspecified)	38% and 23%
COc1ccc2[nH]c(I)c(CCNC(C)=O)c2c1 [IODOMELATONIN]	2% and 4%

— ChEMBL document CHEMBL5724801, “EUbOPEN Chemogenomics Library - Multiplex” (2024)
